Bioassay records from PubChem.
IMP-1 inh: blocks Pseudomonas aeruginosa IMP-1 metallo-beta-lactamase; purified IMP-1, nitrocefin hydrolysis, epi-absorbance fluorescence; inhibition, % at 5.6 µM; 0.45% of 290,000 active; AID 1556;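 active = inhibition above the mean plus 3 SD of all compounds in the same screening run, cut at about 4.5% in these data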;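 also: 0% = IMP-1 with DMSO and 100% = DMSO wells lacking enzyme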
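Assay system: purified IMP-1; Quantity: IMP-1 0.2 nM before substrate addition; Medium: HEPES buffer pH 7.1 with ZnSO4 and Brij 35; Incubation: 15 min enzyme–compound preincubation, then 25 min nitrocefin reaction, 25 °C; Signal: fluorescence quenching readout, ex 480/em 530 nm; Controls: DMSO with and without IMP-1; Repeats: singlicate testing.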
CHT allo act: allosterically activates the human high affinity choline transporter. CHT-expressing cells, membrane potential dye, choline EC20; active compounds read high; LV-AA mutant CHT in HEK293 cells. B-score at 10 µM. 0.49% of 310,000 active. AID 488977;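 active = initial fluorescence not abnormally high and integrated response B-score, plate-corrected, over 3 SD above library mean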
Target sequence (Q9GZV3 whole entry, looked up): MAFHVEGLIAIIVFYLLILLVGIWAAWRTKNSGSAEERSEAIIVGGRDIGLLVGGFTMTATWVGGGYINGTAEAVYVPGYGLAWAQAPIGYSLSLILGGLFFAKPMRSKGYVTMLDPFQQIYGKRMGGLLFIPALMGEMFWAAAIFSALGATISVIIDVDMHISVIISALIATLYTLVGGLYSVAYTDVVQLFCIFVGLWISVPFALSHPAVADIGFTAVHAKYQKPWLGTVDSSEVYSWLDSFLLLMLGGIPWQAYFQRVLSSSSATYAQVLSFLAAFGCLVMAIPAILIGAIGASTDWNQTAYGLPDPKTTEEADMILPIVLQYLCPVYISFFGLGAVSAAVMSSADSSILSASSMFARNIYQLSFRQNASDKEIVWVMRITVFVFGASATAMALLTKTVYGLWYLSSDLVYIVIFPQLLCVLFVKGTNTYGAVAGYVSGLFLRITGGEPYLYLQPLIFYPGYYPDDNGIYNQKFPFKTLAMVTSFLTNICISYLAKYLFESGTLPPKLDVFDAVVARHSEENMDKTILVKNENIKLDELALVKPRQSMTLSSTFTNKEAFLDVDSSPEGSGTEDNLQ
TMEM16A inh: mouse TMEM16A channel inhibition, primary screen; Q8BHY3; HEK293 TMEM16A/YFP iodide influx fluorescence, ionomycin; normalized B-score (activity score, 25-100; higher = stronger inhibition) at 10 µM; 1.2% of 310,000 active;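 active = ratio plate-corrected score three or more library SD toward inhibition, starting fluorescence score within five deviations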;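 also: score derived from kinetic fluorescence span divided by baseline fluorescence per well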
VIM-2 inh: inhibitors of Pseudomonas aeruginosa VIM-2 metallo-beta-lactamase; purified VIM-2, nitrocefin hydrolysis, epi-absorbance fluorescence; inhibition, % at 5.6 µM; 0.89% of 290,000 active; AID 1527;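 active = inhibition above the mean of all tested compounds plus 3 SD, cutoff set per screening run, cut at about 7.5% in these data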;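 also: red hydrolysis product quenches plate fluorescence so inhibitors raise well fluorescence; 0% = enzyme with DMSO and 100% = DMSO without enzyme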
ANO1 activ: mouse TMEM16A channel activation, primary screen. Q8BHY3. HEK293 TMEM16A/YFP-H148Q/I152L, iodide quench fluorescence; active compounds read low. B-score at 10 µM. 0.3% of 340,000 active;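 active = fluorescence-ratio B-score plate-corrected deviation score at least 3 library SD below zero, with starting fluorescence score within 5 deviations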;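 also: channel opened by trigger with iodide after compound preincubation; score built on the fluorescence ratio of max minus min over baseline; more negative score means more quench and so TMEM16A activation or potentiation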
CHT inh: human CHT choline transport inhibition; 0.86% of 310,000 active; Q9GZV3; B-score at 10 µM; CHT-expressing cells, membrane potential dye, choline response; active compounds read low;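 active = B-score over 3 SD under the library average, and starting fluorescence ratio not unusually high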;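 also: choline stimulus applied at its EC90 after an EC20 pre-addition; B-score computed on integrated fluorescence ratio after choline addition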
Starred values were filed as active, the others as inactive; i = inactive; . = not tested or not shown. Sampled rows, rich in hits. Any-hit rate of the full collection: about 3.4%.

SMILES	IMP-1 inh	CHT allo act	TMEM16A inh	VIM-2 inh	ANO1 activ	CHT inh
CCCCn1c(N)c(N(CC(C)C)C(=O)CSc2nnc(C)n2-c2ccccc2)c(=O)[nH]c1=O	.	.	.	.	i	.
Cn1c(=O)n(C)c2cc(NS(=O)(=O)c3ccc(C(C)(C)C)cc3)ccc21	-1	i	25*	-1	i	i
C=CCSC(=C(C#N)C#N)c1cc2c([nH]1)CCCC2	2	i	100*	2	i	i
CN(c1ccccc1)S(=O)(=O)c1cccc(C(=O)NNC(=O)c2ccccc2)c1	-2	i	25*	-2	i	i
Cc1cccc(C)c1OCc1cc(C(=O)NCC2CC2)no1	-2	i	i	-4	i	i
CCOC(=O)N1CCN(Cc2nc3cc(NC(=O)CC)ccc3n2C)CC1	-2	i	i	0	i	i
Cn1c(=O)n(C)c2cc(NS(=O)(=O)c3ccc4c(c3)CCCC4)ccc21	-4	i	i	-1	i	i
Cc1cccc(NC(=O)c2c(O)c3cccc4c3n(c2=O)CCC4)n1	-2	.	.	-1	.	.
CCn1c(=O)c(CCC(=O)N2CCOCC2)c(C)c2c(C)nn(-c3ccccc3)c21	-1	i	i	8.4*	i	i
CN(CC(=O)Nc1ccccc1C(F)(F)F)C(=O)c1cccc(-n2cccc2)c1	.	i	i	.	i	i
C/C=C(\C)C(=O)NCCN1C2=NC[C@H](Cc3ccccc3)N2C[C@@H]1Cc1ccc(OC)cc1	.	i	i	.	i	i
CC(=O)c1ccc(S(=O)(=O)N2CCN(C(=O)CSc3ccc(C)c(C)c3)CC2)cc1	1	i	i	1	i	i
CCCCc1nc(SCC(=O)N2CCCC2)c2c(=O)n(C)c(=O)n(C)c2n1	0	i	i	2	i	i
CC1(C)C(C#N)=C(N)Oc2c1c(=O)oc1ccccc21	4.9*	i	i	1	i	i
COc1ccc(OC)c2c1C(=O)C(Cl)=C(Cl)C2=O	-2	i	i	8.3*	i	i
Cc1ccc(NC(=O)Nc2ccc(Cl)cn2)cc1	-1	.	.	-1	-5.9*	.
CC(=O)Nc1ccc(SC[C@H](Cc2ccccc2)N2CC[C@@H](C(C)(C)C)CCC2=O)cc1	.	.	.	.	i	.
COc1ccc(S(=O)(=O)N2CCC(C(=O)NCC(=O)Nc3c(C)cccc3C)CC2)cc1OC	.	.	.	.	i	.
Clc1ccc(C#Cc2cccnc2)cc1	.	i	i	.	i	i
CCC1=NN2C(=N)/C(=C\c3ccc(OCCOc4ccc(NC(C)=O)cc4)c(OC)c3)C(=O)N=C2S1	-3	i	i	10*	i	i
C/C(=N\NC(=O)c1ccccc1)c1ccc(-n2ccnc2)cc1	-2	i	i	0	i	i
O=c1[nH]c2ccccc2cc1CN(CC1CCCO1)S(=O)(=O)c1ccc(Cl)cc1 (stereo unspecified)	-2	i	i	0	i	i
CN(C)CCSc1nc(-c2ccccc2)nc2c1CCC2	0	i	i	9.8*	i	i
Nc1cc2[nH]c(=O)c3ccccc3c2cc1[N+](=O)[O-]	.	.	.	.	i	.
COc1ccccc1C(=O)NC(=O)Nc1c(C)cc(C)cc1C	-5	i	i	-1	i	i
SMILES	IMP-1 inh	CHT allo act	TMEM16A inh	VIM-2 inh	ANO1 activ	CHT inh
COc1ccc(-c2csc(NC(=O)c3ccccc3OC)c2C(=O)O)cc1OC	-4	i	i	0	i	i
Cc1c(Cl)ccc2c(C(=O)NC(C)c3ccncc3)cc(-c3ccncc3)nc12 (stereo unspecified)	-1	i	i	2	.	i
Cc1nn(-c2ccccc2)c2c1c(C)c(CCC(=O)N1CCOCC1)c(=O)n2C	-2	i	i	10*	i	i
COc1ccc2[nH]c(=O)c3c(c2c1)OC(C)(C)C=C3	39*	i	i	-2	i	i
CCCN(CCC)CCCNC(=O)CC(C(=O)N1CCc2ccccc21)n1ccnc1 (stereo unspecified)	-1	i	25*	-1	i	i
N=c1c(C(=O)NC2CCCCC2)cc2c(=O)n3ccccc3nc2n1Cc1ccc(F)cc1	0	i	i	9.9*	i	i
CCOc1cc(/C=C2/C(=N)N3C(=NC2=O)SN=C3S(C)(=O)=O)ccc1OS(=O)(=O)c1ccccc1	-1	i	i	-1	i	-5.6*
O=[N+]([O-])c1ccc2c(c1)nc(CO)n2Cc1ccccc1	-3	i	i	1	i	i
CCc1ccc(NC(=S)NC(=O)c2c(-c3ccccc3Cl)noc2C)cc1	0	i	i	-1	i	i
N#C/C(=N/O)c1nc(-c2ccc(F)cc2)cs1	-3	i	100*	-1	i	i
COCCNC(=O)COC(=O)c1[nH]c(C)c(C(C)=O)c1C	-3	i	100*	-1	i	i
Cc1ccc(C2C(C(=O)c3cccs3)=C(O)C(=O)N2c2nnc(C)s2)cc1 (stereo unspecified)	19.7*	i	i	19.5*	i	i
Cc1ccc(N2CC(C(=O)N3CCN(c4ccccn4)CC3)CC2=O)cc1 (stereo unspecified)	.	.	.	.	i	.
CN(Cc1nccn1C)C(=O)c1cc(COc2cccc(C(F)(F)F)c2)on1	-4	i	i	-3	i	i
COc1ccc(C(CNc2ncnc3sc(C)c(C)c23)N(C)C)cc1 (stereo unspecified)	0	i	i	8.8*	i	i
O=C(CCNS(=O)(=O)c1ccc2ccccc2c1)NCCOc1ccccc1	.	.	.	.	i	.
CC1(C)CC(=O)C2=C(C1)OC(N)=C(C#N)C2CCc1ccccc1 (stereo unspecified)	4.7*	i	i	1	i	i
COc1ccccc1C1=NOC(CN2C(=O)c3ccccc3S2(=O)=O)C1 (stereo unspecified)	-4	i	i	7.7*	i	i
Cc1cccc(NC(=O)CCCCCN2C(=O)[C@@H]3Cc4ccccc4CN3C2=O)c1	-1	i	i	-2	i	i
CCOC(=O)c1c(C)oc2cc(Br)c(OC(C)C(=O)OCC)cc12 (stereo unspecified)	-2	i	25*	1	i	i
O=C1CSC(=Nc2cccc(Cl)c2Cl)N1	1	i	i	1	i	i
O=[N+]([O-])c1ccc(C2=NN(c3ccccc3)C(c3ccco3)C2)cc1 (stereo unspecified)	6.6*	.	.	3	i	.
